The target of series [1] is T1, Taspase1 (Homo sapiens, UniProt Q9H6P5).
T1 sequence (Q9H6P5 1-233 limits assumed): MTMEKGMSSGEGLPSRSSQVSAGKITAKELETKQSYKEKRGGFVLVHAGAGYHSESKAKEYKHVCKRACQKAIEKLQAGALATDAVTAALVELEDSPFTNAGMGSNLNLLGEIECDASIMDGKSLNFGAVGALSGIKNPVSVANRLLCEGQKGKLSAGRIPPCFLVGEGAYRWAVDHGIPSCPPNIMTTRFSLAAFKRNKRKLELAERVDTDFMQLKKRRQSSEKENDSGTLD
T1 sequence (Q9H6P5 234-420 limits assumed): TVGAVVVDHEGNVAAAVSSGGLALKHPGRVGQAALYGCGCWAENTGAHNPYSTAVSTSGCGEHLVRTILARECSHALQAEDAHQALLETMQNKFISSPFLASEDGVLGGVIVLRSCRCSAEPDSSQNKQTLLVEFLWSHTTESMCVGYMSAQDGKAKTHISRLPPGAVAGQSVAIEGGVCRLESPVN
Briefly: In vitro cleavage of radiolabeled p75MLL reporter by recombinant Taspase1. Type of series: biochemical. As to conditions: for activity against Taspase1 (cleavage of p75MLL): in vitro cleavage assay.

Series [2] is described as follows: In vivo toxicity profile after short term tail vein injections. Further details: species or system mouse.
A further series relates to U251 cells. Description: Growth inhibition of NCI60 brain tumor cell lines. Type of series: cell-based, human. The settings on record: NCI DTP GI50 data confirmed by MTT, 2 days.
For a further series, the system named is MMTV-wnt breast cancers. Briefly: MMTV-wnt mouse breast cancer model. Type of series: in vivo. The settings on record: every other day, 5 intravenous injections.
A further series deals with Caspase8 (Homo sapiens, UniProt Q14790). Briefly: Caspase8-p22Bid in vitro cleavage assay. Type of series: biochemical. As to conditions: 1 mM compound, 250 ng rCaspase8.
In a further series the test system is U251 xenograft. Description: U251 brain tumor xenograft, bioluminescent imaging. Type of series: in vivo, mouse. The settings on record: treated on days 0, 2 and 4; compared to vehicle. The method, boiled down:
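U251 cells stably expressing firefly luciferase were implanted subcutaneously into the flanks of male NOD-scid IL2Rγ−/− mice aged 6–8 weeks on day −1. Test compound was given at indicated doses on days 0, 2 and 4. Tumor mass was followed by bioluminescence imaging, normalized to 1 at day 0. Mean ± SD of 4 tumors per arm.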

Series [3] deals with T1, Taspase1. Briefly: FRET-based Taspase1 cleavage assay with FRPR reporter. Type of series: biochemical.
Series [4] concerns the target T2, Taspase1 precursor (p50T1α-β) (Homo sapiens, UniProt Q9H6P5).
T2 sequence (Q9H6P5 1-420): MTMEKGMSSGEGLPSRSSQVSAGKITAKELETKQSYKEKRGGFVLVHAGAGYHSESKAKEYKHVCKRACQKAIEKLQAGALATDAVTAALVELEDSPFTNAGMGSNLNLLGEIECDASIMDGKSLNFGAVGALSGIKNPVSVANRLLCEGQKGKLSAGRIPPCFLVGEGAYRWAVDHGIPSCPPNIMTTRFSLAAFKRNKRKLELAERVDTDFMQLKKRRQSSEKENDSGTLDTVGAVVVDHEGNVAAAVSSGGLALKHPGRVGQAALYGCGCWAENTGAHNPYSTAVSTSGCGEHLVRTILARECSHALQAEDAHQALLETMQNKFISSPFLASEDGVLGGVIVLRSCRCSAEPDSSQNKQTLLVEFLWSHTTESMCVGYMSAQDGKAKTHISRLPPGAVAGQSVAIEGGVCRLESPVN
Briefly: Intramolecular autoproteolysis of radiolabeled Taspase1 precursor p50T1α-β. As to conditions: increasing amounts, 6 hours at 30°C. Type of series: biochemical. The method, boiled down:
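Radiolabeled 50 kD Taspase1 precursor (p50T1α-β, 0.5 μl) incubated in cleavage buffer at 30°C for 6 hours with indicated concentrations of test compound. Maturation is scored as autoproteolytic conversion to the 28 kD α and 22 kD β subunits.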

The next series concerns autotaxin. The settings on record: cited from earlier work.
Series [5] has as its system Taspase1−/−;Taspase1 MEFs. Briefly: MTT relative cell number in SV40-transformed MEFs. Type of series: cell-based, mouse. As to conditions: 1uM, 2 days.
A further series concerns MMTV-neu breast cancers. Briefly: MMTV-neu mouse breast cancer model. Type of series: in vivo. The settings on record: every other day, 5 intravenous injections.
Setting [6] is: short term tail vein injections.

Data on eight molecules can be found in article PMC3325786 (Cancer Research, 2011).

DNP = 2,4-dinitrophenyl quencher group; MCA = fluorogenic coumarin group

Caspase8, sequence (Q14790 217-374 limits assumed, species assumed): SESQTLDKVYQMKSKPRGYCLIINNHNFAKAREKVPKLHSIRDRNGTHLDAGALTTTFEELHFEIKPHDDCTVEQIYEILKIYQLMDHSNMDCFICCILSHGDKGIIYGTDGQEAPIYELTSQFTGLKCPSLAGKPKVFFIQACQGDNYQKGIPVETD
Caspase8, sequence (Q14790 385-479 limits assumed, species assumed): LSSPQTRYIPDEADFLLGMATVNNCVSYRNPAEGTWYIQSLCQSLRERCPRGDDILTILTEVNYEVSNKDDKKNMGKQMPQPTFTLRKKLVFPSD

Consider `CC(C)C[C@H](NC(=O)[C@H](Cc1ccccc1)NC(=O)c1cnccn1)B(O)O` [Bortezomib, reference compound], for which the “activity against Taspase1 (cleavage of p75MLL)” value (“activity against Taspase1” below) on Taspase1 [1] is listed as “no activity”.

With `COc1ccc(C(=O)OCc2ccc3c(c2)OCO3)cc1` [NSC23953], the “activity against Taspase1” value on Taspase1 [1] is on record as “no demonstrable activity”.

Turning to `O=[N+]([O-])c1cccc(NCNc2cccc([N+](=O)[O-])c2)c1` [NSC47905], at Taspase1 [1], the “activity against Taspase1” value was “no demonstrable activity”.

Regarding `O=[As](O)(O)c1ccc(Cc2ccc([As](=O)(O)O)cc2)cc1` [NSC48300, [4-[(4-arsonophenyl)methyl]phenyl] arsonic acid], in series [2] (complete blood counts), the hemoglobin levels entry is “decrease” and the “white blood cell counts” value was “decrease”. In addition, in series [2] (repetitive tail vein treatment), the injection site damage entry is “fibrotic damages of regional vessels at injection sites”. For the same molecule, in series [2] (setting [6]), the “blood chemistry: LDH level” value is “significant decrease”; the “blood chemistry: electrolytes and kidney functions” value is reported as “certain alterations”; the “histological examination of major organs” value is “did not reveal any obvious abnormalities”. Further, the “sensitivity to treatment in vitro among NCI60 brain tumor cell lines” value in the series with U251 cells was “most sensitive”. In addition, in the series with MMTV-wnt breast cancers, the “growth of MMTV-wnt breast cancers” value was “no effects”. Besides, the “specificity: Caspase8-mediated cleavage of p22Bid” value on Caspase8 is recorded as “specifically targeted Taspase1”. In addition, the “tumor growth by bioluminescent imaging” value in the series on U251 xenograft is “stasis of tumor growth”. At Taspase1 [3] (non-linear regression of reaction curves), the mode of inhibition entry was “non-competitive”. In addition, the “impact on Taspase1 autoproteolysis” value in series [4] was “no impact”. In addition, the “lysophospholipase D activity of autotaxin” value in the series on autotaxin was “inhibited”. Further, the “sensitivity compared to parental Taspase1−/− cell line” value in series [5] was “increased sensitivity”. For the same molecule, the “growth of MMTV-neu breast cancers” value in the series with MMTV-neu breast cancers is “consistently disrupted the growth”. Further, on Taspase1 [1], the half-inhibitory concentration (IC50) was roughly 7.5 µM. Moreover, on Taspase1 [1] (5 μM, pre-incubation for extended periods of time), the “reversible or irreversible inhibition (extended pre-incubation)” value was “reversible”.

Turning to `O=C(O)Cc1ccc(Oc2ccc(CC(=O)O)cc2)cc1` [NSC74084], the “activity against Taspase1” value on Taspase1 [1] is given as “no demonstrable activity”.

On to `Cc1cc(Cc2ccc3c(c2)OCO3)ccc1OCC(=O)O` [NSC352678], for which the “activity against Taspase1” value at Taspase1 [1] is recorded as “no demonstrable activity”.

For `O=[As](O)(O)O` [arsenic acid, reference compound], at Taspase1 [1] (up to 1 mM, 5 ng rTaspase1, 30 min preincubation), the “inhibition of Taspase1 by free arsenic acid” value is “no detectable inhibition”.

Turning to “MCA-KISQLDGVDD-DNP ({MCA}-KISQLDGVDD-{DNP}) [FRPR, reference compound]”, the Km with Taspase1 [3] (read-out: apparent KM, substrate of Taspase1) turned out to be 9.06 ± 2.8 µM.
